Source: publication PMC4893637 (Theranostics, 2016)

Key:
[1] = target: Recombinant human PSMA (rhPSMA) (Homo sapiens, UniProt Q04609); assay: NAALADase assay; type: biochemical
[2] = system: BALB/c nude mouse LNCaP xenograft; assay: MicroPET in LNCaP xenograft mouse; type: in vivo; conditions: 68Ga-labeled, i.v.
Summary of the method: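 Purified 68Ga-labelled test conjugates (50 MBq/nmol) were sterile-filtered and 100 µl injected into the tail vein of BALB/c nude mice bearing LNCaP xenografts under 2% sevoflurane. Two tracers were compared in the same mouse. Blocking used 100-fold excess of unlabelled compound, imaged 2 h post-injection.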

[3] = target: PSMA positive LNCaP cells (Homo sapiens, UniProt Q04609); assay: Internalization assay on LNCaP cells; type: cell-based; conditions: 30 nM radiolabeled compound, 45 min; 177Lu-labeled, except CIM 99mTc-labeled
PSMA positive LNCaP cells, sequence (Q04609 whole entry): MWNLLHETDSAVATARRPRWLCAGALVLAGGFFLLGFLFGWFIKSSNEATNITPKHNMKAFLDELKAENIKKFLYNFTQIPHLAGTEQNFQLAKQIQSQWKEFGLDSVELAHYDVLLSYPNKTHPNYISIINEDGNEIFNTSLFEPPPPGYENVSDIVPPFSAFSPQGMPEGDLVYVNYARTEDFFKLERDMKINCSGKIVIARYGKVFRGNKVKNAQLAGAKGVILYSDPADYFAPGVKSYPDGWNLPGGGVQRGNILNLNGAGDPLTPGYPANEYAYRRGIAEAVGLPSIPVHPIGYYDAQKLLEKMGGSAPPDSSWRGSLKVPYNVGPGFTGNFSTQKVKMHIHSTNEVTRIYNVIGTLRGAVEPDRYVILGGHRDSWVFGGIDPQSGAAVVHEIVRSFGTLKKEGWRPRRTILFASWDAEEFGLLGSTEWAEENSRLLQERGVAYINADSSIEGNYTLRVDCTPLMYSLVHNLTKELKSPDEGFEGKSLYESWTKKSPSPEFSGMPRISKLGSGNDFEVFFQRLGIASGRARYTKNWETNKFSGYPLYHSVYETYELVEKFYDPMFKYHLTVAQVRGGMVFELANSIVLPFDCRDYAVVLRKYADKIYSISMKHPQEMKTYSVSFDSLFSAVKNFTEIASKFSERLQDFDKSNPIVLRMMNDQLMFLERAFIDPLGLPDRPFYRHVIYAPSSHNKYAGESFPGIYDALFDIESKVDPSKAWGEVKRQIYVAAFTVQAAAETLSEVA
Summary of the method: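 Poly-L-lysine-coated wells were seeded with 10⁵ LNCaP cells in RPMI (10% FCS, 1% L-glutamine) and held overnight at 37 °C. Cells took up 30 nM radiolabelled test compound in Opti-MEM for 45 min at 37 °C or 4 °C, with 2-PMPA block or DMSO, in triplicate. Surface-bound tracer came off in two 5-min 50 mM glycine pH 2.8 washes and internalized tracer in 0.3 M NaOH lysate. All fractions were gamma-counted against a ligand standard.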

Recombinant human PSMA (rhPSMA), sequence (Q04609 whole entry): as above

IC50 [1]: 0.8 ± 0.3 nM
Time after which the amount in the tumor begins to decrease [2]: approximately 15 min
Absolute value of compound inside of the cells (amount internalized) [3]: 3.7 ± 4.6%
SMILES: O=C(O)CC[C@H](NC(=O)N[C@@H](CCCCNC(=O)[C@H](Cc1ccc2ccccc2c1)NC(=O)[C@H]1CC[C@H](CNC(=O)CN2CCN(CC(=O)O)CCN(CC(=O)O)CCN(CC(=O)O)CC2)CC1)C(=O)O)C(=O)O [DOTA conjugate]
